In series [1] the test system is Hepatitis C virus. Kind of series: Antiviral activity against Hepatitis C virus genotype 1b Con1 infected in human HuH7 cells after 72 hrs by luciferase assay. It counts as functional, cell-based, Hepacivirus hominis. As to conditions: genotype 1b Con 1, Huh-7, 72 h. In a few lines:
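Huh-7 cells stably carrying a genotype 1b Con1 bicistronic luciferase replicon, seeded at 8000 cells/well. Compounds were added at 0.5% DMSO final and incubated at 37°C for 72 h. Read-out was Bright-Glo luciferase, with cell proliferation measured by CellTiter-Fluor. EC50 is the mean of at least two independent runs. Some values are given as percent inhibition at 10 µM.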

A short description of series [2]: Cytotoxicity against human HuH7 cells assessed as cell proliferation by cell titer assay. It counts as cell-based, Huh-7. In a few lines:
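Huh-7 cells carrying GT1b Con1 bicistronic replicon seeded at 8000 cells/well; compound added at 0.5% DMSO final, 37°C for 72 h. Proliferation read with CellTiter-Fluor reagent per manufacturer; CC50 fitted from concentration-response, average of at least two independent determinations.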

Series [3] concerns Hepatitis C virus. Kind of series: Antiviral activity against Hepatitis C virus genotype 1b Con 1 infected in human HuH7 cells at 10 uM after 72 hrs by luciferase assay. It counts as functional, Hepacivirus hominis. The following applies: genotype 1b Con 1, Huh-7, 72 h. In a few lines: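 Huh-7 cells carrying a GT1b Con1 bicistronic luciferase replicon, 8000 cells/well. Compound tested at 10 µM in 0.5% DMSO final, 37°C for 72 h. Replicon signal read as luciferase (Bright-Glo) and reported as percentage inhibition at 10 µM. Cell proliferation measured in parallel with CellTiter-Fluor. Values are the average of at least two independent determinations.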

For series [4], the system named is Hepatitis C virus. Briefly: Antiviral activity against Hepatitis C virus genotype 1b harboring H94R mutation transfected in human HuH7 cells after 72 hrs by luciferase assay. It counts as functional, cell-based, Hepacivirus hominis. The following applies: Huh-7, 72 h. In a few lines: (§1)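 Huh-7 cells were transiently electroporated with genotype 1b replicon RNA carrying the specified mutation and plated at 10000 cells/well. Compounds were added at 0.5% DMSO final for 72 h at 37°C. Read-out was Bright-Glo luciferase. EC50 is the mean of two independent runs within 2-fold of each other. A reference drug EC50 was measured alongside each mutant replicon to validate it.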

The test system of series [5] is Hepatitis C virus. Briefly: Antiviral activity against Hepatitis C virus genotype 1b harboring F98C mutation transfected in human HuH7 cells after 72 hrs by luciferase assay. Type of series: functional, cell-based, Hepacivirus hominis. The following applies: Huh-7, 72 h. The method, boiled down: as §1
For series [6], the system named is Hepatitis C virus. Kind of series: Antiviral activity against Hepatitis C virus genotype 1b harboring Y448H NS5B (palm) mutation transfected in human HuH7 cells after 72 hrs by luciferase assay. It counts as functional, cell-based, Hepacivirus hominis. The following applies: Huh-7, 72 h. In a few lines: as §1
Series [7] deals with Hepatitis C virus. Briefly: Antiviral activity against Hepatitis C virus genotype 1b harboring Q26R mutation transfected in human HuH7 cells after 72 hrs by luciferase assay. It counts as functional, cell-based, Hepacivirus hominis. As to conditions: Huh-7, 72 h. The method, boiled down: as §1
Series [8] concerns Hepatitis C virus. Kind of series: Antiviral activity against Hepatitis C virus genotype 1b harboring M423I NS5B (thumb 2) mutation transfected in human HuH7 cells after 72 hrs by luciferase assay. It counts as functional, cell-based, Hepacivirus hominis. The following applies: Huh-7, 72 h. The method, boiled down:
as §1

In series [9] the test system is Hepatitis C virus. Kind of series: Antiviral activity against Hepatitis C virus genotype 1b harboring Y93H NS5A mutation transfected in human HuH7 cells after 72 hrs by luciferase assay. It counts as functional, cell-based, Hepacivirus hominis. As to conditions: Huh-7, 72 h. In a few lines: as §1
Series [10] relates to Hepatitis C virus. Kind of series: Antiviral activity against Hepatitis C virus genotype 1b harboring A156T NS3/4A mutation transfected in human HuH7 cells after 72 hrs by luciferase assay. It counts as functional, cell-based, Hepacivirus hominis. The following applies: Huh-7, 72 h. In a few lines: as §1
The test system of series [11] is Hepatitis C virus. Briefly: Antiviral activity against Hepatitis C virus genotype 1b harboring H3R NS4B mutation transfected in human HuH7 cells after 72 hrs by luciferase assay. It counts as functional, cell-based, Hepacivirus hominis. As to conditions: Huh-7, 72 h. The method, boiled down: as §1
The subject of series [12] is Hepatitis C virus. Briefly: Antiviral activity against Hepatitis C virus genotype 1b harboring V105M mutation transfected in human HuH7 cells after 72 hrs by luciferase assay. It counts as functional, cell-based, Hepacivirus hominis. As to conditions: Huh-7, 72 h. In a few lines: as §1
Series [13] has as its system Hepatitis C virus. Kind of series: Antiviral activity against Hepatitis C virus genotype 1b harboring P495A NS5B (thumb 1) mutation transfected in human HuH7 cells after 72 hrs by luciferase assay. It counts as functional, cell-based, Hepacivirus hominis. The following applies: Huh-7, 72 h. The method, boiled down:
as §1

Series [14] relates to Hepatitis C virus. Kind of series: Antiviral activity against Hepatitis C virus genotype 1b harboring S282T NS5B (active site) mutation transfected in human HuH7 cells after 72 hrs by luciferase assay. It counts as functional, cell-based, Hepacivirus hominis. The following applies: Huh-7, 72 h. In a few lines:
as §1

Where only a bound is given, the exact number is not on record here.

As to `O=C(c1nc2scc(C3CC3)n2c1Cl)N1CCN([C@H]2CC[C@H](O)CC2)C(=O)C1`, in the series with Hepatitis C virus [1], the EC50 worked out at 890 nM. The CC50 in [2] was over 10000 nM.

Turning to `O=C(c1nc2sc3ccccc3n2c1Cl)N1CCN(C2CCCC2)C(=O)C1`, the EC50 with Hepatitis C virus [1] worked out at 92 nM. Also, the CC50 in series [2] was over 10000 nM.

As for `CC(C)Cc1c(Cl)sc2nc(C(=O)N3CCN(C4CCCC4)C(=O)C3)c(Cl)n12`, the EC50 in the series with Hepatitis C virus [1] worked out at 6700 nM. The CC50 in [2] is over 10000 nM.

In turn, `CC1CCc2c(sc3nc(C(=O)N4CCN(C5CCCC5)C(=O)C4)c(Cl)n23)C1` (configuration not stated) yielded an EC50 with Hepatitis C virus [1] of 260 nM. Further, the CC50 in series [2] was over 10000 nM.

In the series with Hepatitis C virus [1], `O=C(c1nc2sc3c(n2c1Cl)CCCC3)N1CCN(C2CCCC2)C(=O)C1` yielded an EC50 of 190 nM. Further, in series [2], the CC50 was over 10000 nM.

Regarding `O=C(c1nc2sccn2c1Cl)N1CCN(C2CCCC2)C(=O)C1`, in the series on Hepatitis C virus [1], the EC50 is over 10000 nM. Also, the CC50 in series [2] is over 10000 nM.

Consider `O=C(c1nc2sc3c(n2c1Cl)CCC3)N1CCN(C2CCCC2)C(=O)C1`, for which the EC50 with Hepatitis C virus [1] was 130 nM. Also, the CC50 in [2] was over 10000 nM.

`Cc1csc2nc(C(=O)N3CCN(C4CCCC4)C(=O)C3)c(Cl)n12`: the CC50 in [2] is over 10000 nM. Besides, the inhibition at 10 µM with Hepatitis C virus [3] was determined as 53%.

Turning to `Cc1cn2c(Cl)c(C(=O)N3CCN(C4CCCC4)C(=O)C3)nc2s1`, the CC50 in [2] was over 10000 nM. In the series with Hepatitis C virus [3], the inhibition at 10 µM worked out at 46%.

Take `COc1ccc2c(c1)sc1nc(C(=O)N3CCN(C4CCCC4)C(=O)C3)c(Cl)n12`: it took 8630 nM to reach a half-maximal effect in the series on Hepatitis C virus [1] (EC50). Moreover, the CC50 in series [2] was over 10000 nM.

With `O=C(c1nc2sc3cc(Cl)ccc3n2c1Cl)N1CCN(C2CCCC2)C(=O)C1`, in the series on Hepatitis C virus [1], the EC50 was determined as 1850 nM. The CC50 in series [2] is over 10000 nM.

Compound `O=C(c1nc2scc(C3CC3)n2c1Cl)N1CCN(C2CC=CC2)C(=O)C1` displayed an EC50 in the series with Hepatitis C virus [1] of 79 nM. The CC50 in [2] is over 10000 nM.

As to `Cc1c(C(C)C)sc2nc(C(=O)N3CCN(C4CCCC4)C(=O)C3)c(Cl)n12`, in [2], the CC50 was over 10000 nM. Further, in the series with Hepatitis C virus [3], the inhibition at 10 µM came to 50%.

`O=C(c1nc2sc3c(n2c1Cl)CCCCC3)N1CCN(C2CCCC2)C(=O)C1` registered an EC50 in the series with Hepatitis C virus [1] of 940 nM. Further, the CC50 in series [2] is over 10000 nM.

In the case of `O=C(c1nc2sc(Cl)c(C3CC3)n2c1Cl)N1CCN(C2CCCC2)C(=O)C1`, the response in the series with Hepatitis C virus [1] was half-maximal at 8600 nM (EC50). In addition, the CC50 in [2] is over 10000 nM.

Turning to `O=C(c1nc2sc3ccccc3n2c1Cl)N1CCN(C2CC=CC2)C(=O)C1`, the EC50 was determined as 31 nM in the series on Hepatitis C virus [1]; 6400 nM in the series with Hepatitis C virus [4]; 3270 nM in the series with Hepatitis C virus [5]; 33 nM with Hepatitis C virus [6]; 4960 nM in the series on Hepatitis C virus [7]; 32 nM with Hepatitis C virus [8]. For the same compound, the EC50 was 19 nM with Hepatitis C virus [9]; 77 nM in the series on Hepatitis C virus [10]; 4850 nM in the series with Hepatitis C virus [11]; 12500 nM in the series on Hepatitis C virus [12]; 22 nM with Hepatitis C virus [13]; 25 nM in the series with Hepatitis C virus [14]. Further, the CC50 in [2] was over 10000 nM.

In the series with Hepatitis C virus [1], `O=C1CCCc2c1sc1nc(C(=O)N3CCN(C4CCCC4)C(=O)C3)c(Cl)n21` came in with an EC50 of over 10000 nM. For the same compound, the CC50 in series [2] was over 10000 nM.

With `O=C(c1nc2sc3ccccc3n2c1Cl)N1CCN([C@H]2CC[C@H](O)CC2)C(=O)C1`, the EC50 in the series on Hepatitis C virus [1] was 330 nM. Besides, the CC50 in [2] was over 10000 nM.

For the compound `CC(C)c1cn2c(Cl)c(C(=O)N3CCN(C4CCCC4)C(=O)C3)nc2s1`, in the series with Hepatitis C virus [1], the EC50 turned out to be 1320 nM. Further, in [2], the CC50 is over 10000 nM.

In the case of `Cc1ccc2c(c1)sc1nc(C(=O)N3CCN(C4CCCC4)C(=O)C3)c(Cl)n12`, it took 300 nM to reach a half-maximal effect with Hepatitis C virus [1] (EC50). Further, in series [2], the CC50 was over 10000 nM.

Compound `O=C(c1nc2sc3cc(Br)ccc3n2c1Cl)N1CCN(C2CCCC2)C(=O)C1` registered a half-maximal effective concentration (EC50) in the series on Hepatitis C virus [1] of 1790 nM. For the same compound, in series [2], the CC50 is over 10000 nM.

In the series with Hepatitis C virus [1], `CC(C)Cc1csc2nc(C(=O)N3CCN(C4CCCC4)C(=O)C3)c(Cl)n12` returned an EC50 of 740 nM. The CC50 in [2] is over 10000 nM.

`CC1(C)CCc2c(sc3nc(C(=O)N4CCN(C5CCCC5)C(=O)C4)c(Cl)n23)C1`: in the series with Hepatitis C virus [1], the EC50 was determined as 1120 nM. For the same compound, the CC50 in series [2] was over 10000 nM.

These data come from ChEMBL document CHEMBL3425469, “Discovery of imidazo[2,1-b]thiazole HCV NS4B inhibitors exhibiting synergistic effect with other direct-acting antiviral agents” (J Med Chem, 2015).
